Laboratory results: article PMC10330775 (Experimental cell research, 2023)

Target: T1, RsTSPO WT (Cereibacter sphaeroides, UniProt Q9RFC8)
T1 sequence (Q9RFC8 1-158): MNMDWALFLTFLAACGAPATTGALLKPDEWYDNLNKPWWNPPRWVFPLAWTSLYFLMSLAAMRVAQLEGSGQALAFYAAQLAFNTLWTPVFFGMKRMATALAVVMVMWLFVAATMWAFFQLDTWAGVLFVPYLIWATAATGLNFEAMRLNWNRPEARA
Assay: tryptophan fluorescence quenching titration, Hill fit
Format: binding
Outline: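 Purified wild-type Rhodobacter sphaeroides TSPO, 2.5 uM in 20mM Tris pH 8.0, 150mM NaCl, 0.20% DM, 2mM TCEP, titrated at room temperature with increasing amounts of test compound in DMSO. Emission scanned 290–400 nm, excitation 285 nm. Ligand, buffer and solvent absorption/emission controls run. Kd from Hill-equation fit of the quenching curve.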

`Nc1ccccc1C(=O)C[C@H](N)C(=O)O` [Kynurenine] was tested, and the Kd was 172 ± 11 µM.
